PPC-1+TRAIL kill: PPC-1 cancer cell killing with TRAIL present; PPC-1 cells + TRAIL, ATPLite viability luminescence; cell killing (% activity), % at 4 µM or 5 µM; actives 0.41% (n = 220,000); AID 1443;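 active means cell killing above 50% in the first pass at 4 µM, then a duplicate retest at 5 µM averaging 50% or more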
STAT3 act-1: STAT3 signaling activation; U3A cells, IL-6 STAT3-luciferase reporter, luminescence; 100% = signal with IL-6 EC80 alone; activation (% of control), % at 5.6 µM; actives 0.91% (n = 190,000); AID 871;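 active means activation above the screen-wide mean of compound activation plus 3 SD, cut at about 130% in these data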
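Test system: STAT3-luciferase reporter U3A cells; Detection: reporter luminescence signal; Times: 1 h compound pre-exposure, 6 h IL-6 stimulation, 37 °C; Benchmarks: IL-6-only high control; Also added: IL-6 stimulus at 33 ng/mL final.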
STAT3 inh: STAT3 signaling inhibition; inhibition, % at 5.5 µM; actives 0.89% (n = 190,000); U3A cells, IL-6 STAT3-luciferase reporter, luminescence; host cell line lacks STAT1;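 active means inhibition above the mean inhibition across all screened compounds plus 3 SD, cut at about 44% in these data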
STAT1 blocker: inhibitors of IFN-gamma induced STAT1 signaling; NIH 3T3 STAT1-luciferase reporter, luminescence; inhibition, % at 5.5 µM; actives 0.35% (n = 200,000);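 active means inhibition above a set limit, the mean inhibition across all tested compounds plus 3 SD, cut at about 34% in these data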
TRAIL sens C8: caspase-8 TRAIL sensitization. NB7+C8 cells + TRAIL, ATPlite viability luminescence. inhibition (viability loss, TRAIL sensitization), % at 10 µM. actives 1% (n = 360,000);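 active means compounds causing at least 50% loss of cell viability in the single-dose screen, relative to plate controls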
STAT3 act-2: confirmation of STAT3 signaling activators. shares compounds with STAT3 act-1. U3A STAT3-luciferase reporter, IL-6 potentiation, luminescence; U3A cells lack STAT1; 100 means same as IL-6 alone. potentiation (% of control), % at 5.7 µM. actives 64% (n = 1,200);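 active means percent activation of the STAT3 luciferase reporter above a set limit taken from the earlier primary screen, cut at about 130% in these data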
NFkB act STAT3ct: NF-kappaB activation in STAT3 activator counter-screen. human cells, NF-kappaB reporter activation. actives 11% (n = 1,200). AID 1309. shares compounds with STAT3 act-1. activation (% of control), % at 5.7 µM; in the data active means activation above about 120%;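 further: reporter induced by TNF-alpha stimulation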
STAT1 act STAT3c: activates STAT1, counter-screen to STAT3 activators. shares compounds with STAT3 act-1. actives 13% (n = 1,200). AID 1318. activation (% of control), % at 5.7 µM. NIH 3T3 STAT1-luciferase reporter, IFN-gamma, luminescence;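 active means activation above the solvent-only control well mean plus 3 SD, set per screening run, cut at about 120% in these data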
Hits are given with their value; – = inactive; · = no result shown. A selection: hits, their analogues and other compounds. The true share with any hit is near 1.8%.

SMILES	PPC-1+TRAIL kill	STAT3 act-1	STAT3 inh	STAT1 blocker	TRAIL sens C8	STAT3 act-2	NFkB act STAT3ct	STAT1 act STAT3c
COC(=O)c1[nH]c2cc(C)ccc2c1NC(=O)CN1CCCc2ccccc21	–	156.3	–	–	–	142.8	–	137.0
Cc1ccc(C(=O)NCC(=O)Nc2ccc3c(c2)CCC3)cc1	·	·	·	·	–	·	·	·
CC1Oc2ccccc2OC1C(=O)Nc1ccccn1 (stereo not given)	–	156	–	–	–	144	–	–
O=[N+]([O-])c1cccc(C(=Nc2ccc(Cl)cc2)NO)c1	–	148	–	–	–	139	–	–
CCn1c(=NC(=O)c2ccco2)sc2cccc(F)c21	–	144.3	–	–	–	–	–	125.1
Clc1ccc(Nc2nc(-c3cccnc3)cs2)cc1	–	192	–	–	–	179	122	139
COc1cc(OC)cc(-c2nnc(Nc3nc4c(F)cccc4s3)o2)c1	–	–	–	–	–	·	·	·
COc1ccc(C(O)c2nc(-c3ccc4ccccc4c3)cs2)cc1 (stereo not given)	·	·	·	·	–	·	·	·
CCCCN1C(=O)C(CC(=O)NC2CCCCC2)CC(C(=O)N(C(C)C)C(C)C)=C1C (stereo not given)	·	·	·	·	–	·	·	·
O=C(NC(=S)Nc1ccccn1)c1ccc([N+](=O)[O-])cc1	–	–	–	–	–	·	·	·
O=C1/C(=C/c2ccccn2)SC(=S)N1Nc1ncc(C(F)(F)F)cc1Cl	·	·	·	·	–	·	·	·
Cc1ccc(Sc2c(C=O)c3ccccc3n2C)cc1	–	156.9	–	–	–	–	–	–
Cc1ccc(-n2nc(C)cc2NC(=O)c2ccc(C)s2)cc1	–	135.9	–	–	–	–	–	–
Cc1cccc(NC(=O)C2=C(O)c3ccccc3N(C)S2(=O)=O)c1	–	155.0	–	–	–	–	–	–
CCCSc1nc(-c2ccccc2)cc(C(F)(F)F)c1C#N	–	–	–	–	–	·	·	·
COc1cc(/C=N/NC(=O)c2nc(-c3ccccc3)n(-c3ccccc3)n2)ccc1O	–	–	–	–	–	·	·	·
COc1cc([C@@H]2c3cc4c(cc3[C@H](O)[C@H]3COC(=O)[C@H]23)OCO4)cc(OC)c1OC	–	152	–	–	–	–	164	–
Cc1ccc(/C=N/Nc2cn[nH]c(=O)n2)o1	–	–	–	–	–	·	·	·
O=C(c1cccc(S(=O)(=O)NCc2ccccc2)c1)N1CCN(c2ccccc2Cl)CC1	·	·	·	·	–	·	·	·
CC(=O)C1CCC2C3CCC4CC(=O)CCC4(C)C3C(C)(O)CC12C (stereo not given)	·	·	·	·	–	·	·	·
CCCCCCC(=O)Nc1nc(C)c(-c2csc(Nc3ccc(Cl)cc3)n2)s1	–	136.0	–	–	–	–	–	–
CCOC(=O)Cc1nnc(NC(=O)C(CC)Sc2nnc3c4ccccc4n(C)c3n2)s1 (stereo not given)	–	137	–	–	–	158	–	–
Cc1ccc(C(=O)N2CCC3CC2c2cc(-c4ccc5c(c4)OCO5)ccc23)cc1 (stereo not given)	·	·	·	·	–	·	·	·
Cc1cc(C)c(NC(=O)CS(=O)CC(=O)NCC2CCCO2)c(C)c1 (stereo not given)	–	140	–	–	–	–	–	–
Cn1c(Cc2c[nH]c3ccccc23)n[nH]c1=S	–	155.0	–	–	–	–	–	–
SMILES	PPC-1+TRAIL kill	STAT3 act-1	STAT3 inh	STAT1 blocker	TRAIL sens C8	STAT3 act-2	NFkB act STAT3ct	STAT1 act STAT3c
Cc1cc(C)c(S(=O)(=O)/N=C2/C=C(SCC(=O)O)C(=O)c3ccccc32)cc1C	–	139	–	–	–	135	–	–
CSc1nnc2c3ccccc3c3ccccc3c2n1	–	162	–	–	–	147	–	–
Cc1nc2c(OCc3cccc(Cl)c3)cccn2c1N(C)Cc1cccs1	·	·	·	·	–	·	·	·
Cc1c(C(=O)Nc2ccccn2)oc2ccccc12	–	154.1	–	–	–	217.6	142.2	172.7
CCOC(=O)c1[nH]c2ccccc2c1NC(=S)Nc1ccccc1	–	157	–	–	–	163	–	–
O=[N+]([O-])c1ccccc1C1Nc2cccc3cccc(c23)N1	–	137.6	–	–	–	–	121.7	–
CCCCCC(=O)Nc1nc(C)c(-c2csc(Nc3ccc(Cl)cc3)n2)s1	–	148.3	–	–	–	–	–	–
CCOCCCNc1ncnc2c1[nH]c1ccccc12	–	–	–	–	–	·	·	·
Cc1cc(C)n(-c2nnc3n2N=C(c2c[nH]c4ccccc24)CS3)n1	–	157.6	–	–	–	154.0	–	–
COc1ccc(N/C(=N\c2nc(C)cc(C)n2)NC(C)=O)cc1OC	–	–	–	–	–	·	·	·
O=C(Nc1ccc2c(c1)OCO2)c1cccs1	–	–	–	–	–	·	·	·
COc1cc2nc3n(c(=O)c2cc1OC)-c1ncccc1C(=O)NC3Cc1ccccc1 (stereo not given)	·	·	·	·	–	·	·	·
COc1ccc(C2c3[nH]c4ccccc4c3CCN2C(=O)c2ccc(=O)n(C)n2)c(F)c1 (stereo not given)	–	148	–	–	–	153	–	–
CN(CCNC(=O)c1c[nH]c2c1ccc1ccccc12)CCNC(=O)c1c[nH]c2c1ccc1ccccc12	·	·	·	·	–	·	·	·
Cc1ccc(-c2nc(N)n(C(=O)c3cccs3)n2)cc1	–	148	–	–	–	–	–	–
CC(C)C1=CC(=Nc2ccc(S(N)(=O)=O)cc2)C=C(C(C)C)C1=O	·	·	·	·	–	·	·	·
O=C(NC1CCOCC1)C1CCC(=O)N(CCc2ccc(Cl)cc2)C1 (stereo not given)	·	·	·	·	–	·	·	·
Nn1c(=O)[nH]c2c([nH]c3ccccc32)c1=O	–	147	–	–	–	152	–	–
O=C(Nc1ccc(F)cc1)c1cc(-c2ccccn2)nc2c(Cl)cccc12	·	·	·	·	–	·	·	·
CN(C(=O)c1ccc(NC(=O)Cc2cccc(NC(=O)C3CCN(C(=O)c4ccccc4)CC3)c2)cc1)C1CCCC1	·	·	·	·	–	·	·	·
Cc1ccc(NC(=O)c2oc3ccccc3c2C)nc1	·	·	·	·	–	·	·	·
CCc1cc(CN2CCOCC2)c(NC(=O)c2ccccc2)s1	–	139.4	–	–	–	143.1	–	–
O=C(Nc1nc2ccccc2n1CCN1CCCC1)c1ccc(Cl)cc1	–	150	–	–	–	143	–	127
COC(=O)/C(=C/Nc1cccc2ccccc12)[N+](=O)[O-]	–	173	–	–	–	135	–	–

High-throughput results from PubChem BioAssay.
